The results in this text go back to paper PMC6957261 (Biochimica et biophysica acta. Biomembranes, 2018).

Holding throughout (test): Membrane translocation by confocal microscopy in living LNCaP cells
Common to all, as to type: cell-based

Experiment [1] addresses GFP-tagged wild type PKCθ (Homo sapiens, UniProt Q04759). The procedure, abridged: (§1)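 Full-length PKCθ constructs in pEGFP-N1 transfected into LNCaP cells 48 h after plating (RPMI 1640, 10% FBS, 37 °C). After 24 h, PMA is added in phenol red-free DMEM/1% FBS. Live confocal imaging at 488 nm every 30 s. Membrane/cytoplasm mean GFP ratio from 4 μm² regions is normalized to time 0 and read at 5 and 10 min. Three independent experiments, unpaired two-tailed t test.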

Experiment [2] concerns the target GFP-tagged PKCθ C1b-C1b chimera (Homo sapiens, UniProt Q04759, A164V/A195M/A196N/A207N/D203T/E161R/E178T/F166N/F167Y/F179L/H177G/I197V/I202Q/I206A/K185R/K199H/K200R/K208L/N184A/N194G/P168K/Q169S/Q189K/Q192A/R191D/S174E/T163K/T165Y/V175H/V180L/Y188L). As to conditions: response after 100 nM PMA, compared to wild type. The procedure, abridged: as §1
The target in experiment [3] is GFP-tagged PKCθ ΔC1b (Homo sapiens, UniProt Q04759, DEL232-281). As to conditions: 100 nM, 1 μM and 10 μM PMA.
Experiment [4] concerns the target GFP-tagged PKCθ C1a-C1a chimera (Homo sapiens, UniProt Q04759, A256N/A264Q/A278I/D263R/E246S/G249H/G266N/H247V/H271K/K235T/K240P/K261Q/L251F/L252V/L260Y/L280K/M267A/N238F/N268A/N279A/Q274I/R233E/R257K/R272K/S241Q/T250E/T275D/V236A/V269I/Y237T/Y239F). The procedure, abridged:
as §1

Experiment [5] concerns the target GFP-tagged PKCθ ΔC1a (Homo sapiens, UniProt Q04759, DEL160-209). The procedure, abridged:
as §1

In experiment [6] the target is GFP-tagged PKCθ/P168K (Homo sapiens, UniProt Q04759, P168K). To be noted: PMA, compared to wild type, not statistically significant. The procedure, abridged: as §1
Experiment [7] deals with GFP-tagged PKCθ/K240P (Homo sapiens, UniProt Q04759, K240P). To be noted: 1 μM PMA. The procedure, abridged:
as §1

As for `CCCCCCCCCCCCCC(=O)O[C@@H]1[C@@H](C)[C@@]2(O)[C@@H](C=C(CO)C[C@]3(O)C(=O)C(C)=C[C@@H]23)[C@@H]2C(C)(C)[C@]12OC(C)=O` [PMA, phorbol 12-myristate 13-acetate], the “translocation to the plasma membrane (membrane/cytoplasm ratio)” value is listed as “little response” in experiment [1] (100 nM PMA); “translocated in a dose dependent manner” in experiment [1] (1 and 10 μM PMA, 5 and 10 min); “stronger translocation” in experiment [2]; “complete loss of plasma membrane translocation” in experiment [3]; “no translocation” in experiment [4] (1 μM PMA); “very small but statistically significant increase in the translocation” in experiment [4] (10 μM PMA). For the same molecule, the “translocation to the plasma membrane (membrane/cytoplasm ratio)” value in experiment [5] (PMA, compared to wild type) was “enhanced membrane interaction compared to the wild type”; in experiment [6], “increased translocation”; in experiment [7] it was “modestly decreased translocation”. Moreover, the “enhancement of translocation to the plasma membrane” value in experiment [5] (100 nM PMA, deletion of C1a versus full length PKCθ) came out at 5 fold.
